From ChEMBL document CHEMBL4513216, “Probing the Open Global Health Chemical Diversity Library for Multistage-Active Starting Points for Next-Generation Antimalarials” (ACS Infect Dis, 2020)

Experiment: Toxicity liver stage against HepG2, at 10uM
Format: cell-based
Design: test concentration 10 uM, cell line HepG2-A16-CD81EGFP
Settings: human, HepG2-A16-CD81EGFP cells; read-out: INHIBITION
Summary of the method: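 Uninfected HepG2-A16-CD81EGFP cells, 3 × 10^3 per well, 1536-well, plated on prespotted compound at 10 μM final, parasite-free screening media added to match infected plates; puromycin 10 μM positive, DMSO 0.5% negative; run in parallel with 48 h PbLuc assay at 37 °C, 5% CO2; viability by CellTiter-Glo luminescence, normalized to controls.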

Structure (SMILES) | cytotoxicity at 10 µM [%]
O=c1[nH]ncn1-c1cccc(C(F)(F)F)c1 | -2
O=C(NCN1CCc2ccccc2C1)c1cnccn1 | 20.2
COCC(=O)N1CCC2(CC1)CC(OC)c1ccc(F)cc12 (stereo unspecified) | -134
N#Cc1cccc(CN2C[C@@H](NC(=O)C3CC3)[C@H]3OCCC[C@H]32)c1 | 6.44
O=C(O)c1ccc2c(CN3CCCC3)c[nH]c2c1 | -2.09
CC(=O)N1N=C(c2ccccc2)OC1C(=O)NCCc1cccc(Cl)c1 (stereo unspecified) | 2.82
CCNC(=O)N1CCC2(C1)c1ccccc1S(=O)(=O)N2CCC(C)C (stereo unspecified) | -8.25
COc1cc(CNc2ccc(Cl)cc2)ccc1OCC(=O)O | 3.63
COc1ccnc(N2CCC(OCCN3CCCCC3)C2)n1 (stereo unspecified) | -44.9
O=S(=O)(NCCCn1ccc2ccccc21)N1CCCCC1 | 12.8
O=C(Nc1ccc(F)cc1-c1nc(C2CC2)no1)N1CC[C@@H](O)C1 | -1.54
CCn1nc2c(cc1=O)CN(Cc1nc(-c3ccoc3)no1)CC2 | 4.9
Cc1cc(C(F)(F)F)c2c(=O)n(Cc3cc(C)on3)n(C)c2n1 | 1.46
CC(CC(=O)c1ccco1)NC(=O)c1ccccn1 (stereo unspecified) | -5.14
Cc1cc(N2CCSCC2)ccc1NC(=O)N(CCO)C1CC1 | -10.1
CN(C)C(=O)CNC(=O)c1cc2ccccc2nc1N1CCCC1 | -6.18
Cn1nc2c(cc1=O)CN(c1ncnc3sccc13)CC2 | 7.97
O=C(c1cn(-c2ccccc2Cl)nn1)N1CCN(CCO)CC1 | -2.88
Cc1ccc(C(CNCc2cccnc2)N2CCOCC2)s1 (stereo unspecified) | 4.03
CCSCCC(=O)Nc1ncn(Cc2ccccc2)n1 | 4.74
COCC(=O)NC1CCN(c2cccc(OC(F)(F)F)c2)C1=O (stereo unspecified) | -3.17

Structure (SMILES) | cytotoxicity at 10 µM [%]
CC(c1cccc(O)c1)N(C)S(N)(=O)=O (stereo unspecified) | -1.89
COc1cc(/C=C/c2ncc(C(=O)O)s2)cc(OC)c1 | -3.86
CC1CN(C2CCN(Cc3nccn3CC(F)(F)F)CC2)CCO1 (stereo unspecified) | -1.32
CCN1CCN(c2ccc(C(=O)NC(C)c3ccncc3)cc2)CC1 (stereo unspecified) | -16.6
Cn1c(=O)oc2ccc(Nc3ncc(C#N)cc3Cl)cc21 | -1.21
CC(C(=O)NCCc1cccs1)N1CCC(n2ccnc2)CC1 (stereo unspecified) | -16
Cc1cc(C)n(CC2CCCCN2C(=O)c2sccc2C#N)n1 (stereo unspecified) | -0.497
Cc1nc(N2CCCC2)ccc1NCc1ccccn1 | 5.13
O=C(COCc1ccccc1Cl)Nc1ccnn1CC1CCOC1 (stereo unspecified) | -1.9
O=C(NCc1ccco1)Nc1cccc(S(=O)(=O)C(F)F)c1 | -54.8
CC(Oc1ccccc1C#N)C(=O)NC1CC1 (stereo unspecified) | 6.21
CN(C)C(=O)CNS(=O)(=O)c1cc(Br)ccc1F | -47.1
O=C(c1ccc[nH]1)N1CCCn2c(CN3CCCCC3)nnc2C1 | -106
Cc1cccc(N2CC3(COCCN(c4ccncn4)C3)OCC2=O)c1 (stereo unspecified) | -105
Cc1occc1C(=O)N1CCC2(CC1)NC(=O)CC2c1cnn(C)c1 (stereo unspecified) | -4.99
COCCC1(CO)CCCN(C(=O)c2ccc(C(C)C)[nH]c2=O)C1 (stereo unspecified) | -55.1
OCc1ccc(CN(CCCn2ccnc2)Cc2ccncc2)o1 | -4.41
Cc1ccc(C(=O)N2CCC3(CC2)CN(CCN(C)C)C(=O)O3)c(F)c1 | 7.46
CCc1nnc(CN(C)c2nccc(N3CCCC(O)C3)n2)o1 (stereo unspecified) | -4.68
CCOC(=O)CC1CCCCN1C(=O)c1cc(=O)[nH]c(=O)[nH]1 (stereo unspecified) | 5.76
CCC[C@H]1CN(Cc2ccc(N(C)C)nc2)C[C@@H]1NC(=O)CO | 9.23

Structure (SMILES) | cytotoxicity at 10 µM [%]
CC(C)[C@H]1COC(=O)N1CC(=O)N(C)CCCn1cccn1 | -157
Cc1ccccc1-n1cc(CN(C)C(=O)CC2C(=O)NCCN2C)cn1 (stereo unspecified) | 6.89
COCCN(C)C[C@@H]1CN(C(=O)c2ccc3c(c2)OCO3)C[C@@H]1CO | 8.47
CCN(Cc1ccc(O)c(C(=O)O)c1)CC1CCCO1 (stereo unspecified) | 3.9
Cc1cc(C(=O)N2CC[C@@]3(O)CCN(S(C)(=O)=O)C[C@H]3C2)c(C)n1C | -8
CC(C)c1nccn1CCCNC(=O)c1ccc(-c2cnn(C)c2)nc1 | -9.36
CCc1cc(N(C)Cc2ccncn2)n2nc(C)c(C)c2n1 | 4.34
O=C(CCC1CCN(C2CCSCC2)CC1)NCC1CCCO1 (stereo unspecified) | 8.73
CC(C)N1CCC(c2nnc(CN3CCCC3)n2C2CC2)CC1 | -4.57
O=C(NCCc1ccc2c(c1)OCO2)C1CCCN(Cc2ccco2)C1 (stereo unspecified) | 0.209
CC(CCc1ccc(O)cc1)NC1CCN(C(=O)C(C)C)CC1 (stereo unspecified) | -4.89
Cc1nc(CN2CCC(c3nc4ccccc4n3C)CC2)co1 | 13.5
Cc1ccc(O)c(C(=O)N2CCC3(CCCNC3)C2)c1 (stereo unspecified) | -10.2
CC(C)c1nc(N2CCC(N3CCCCCC3)CC2)c2cnn(C)c2n1 | -135
c1cc(CN2CCC(n3cc(CN4CCCC4)nn3)CC2)cs1 | -6.26
Cc1ccc(C(=O)NCCC2CCN(C)CC2)cc1N(C)S(C)(=O)=O | -15.1
CC(C)Oc1ccc2c(NC(=O)CN(C)C)nn(CC(F)(F)F)c2c1 | 1.6
Cc1nc2c(c(NCc3ccccc3)n1)CCN(C(=O)C1CCC1)CC2 | 14.3
NCC1Cc2cc(-c3cncc(C(=O)N4CCOCC4)n3)cc(Cl)c2O1 (stereo unspecified) | -42.8
Cc1ccc(CN(Cc2cccnc2)C2CC(C)(C)NC(C)(C)C2)s1 | 4.94
CCN1CCOCC12CCN(C(=O)c1ccsc1)CC2 | -146

Structure (SMILES) | cytotoxicity at 10 µM [%]
Cn1nnc2c1C(COCC1CC1)CN(Cc1ccoc1)C2 (stereo unspecified) | 2.49
Fc1cccc(CN2CCC3(CCCN3c3ncccn3)CC2)c1 | 3.62
Cc1cnc(N2CCN3C[C@H](OCc4ccccn4)C[C@H]3C2)nc1 | -1.68
Cc1ncsc1CN1C[C@@H]2COC[C@]2(C(=O)NCc2cccnc2)C1 | -106
O=C(c1ccsc1)N1CCO[C@@H]2CN(Cc3nccs3)C[C@@H]2C1 | -108
COCCN1CCOCC12CCN(c1cnccn1)CC2 | -102
Cc1noc(C)c1CN1CCC2(CC1)C(c1ccccc1)CC(=O)N2C (stereo unspecified) | -105
c1ccc(CN2CCC3(CC2)CCN(c2ccccn2)C3)nc1 | -128
Cc1cccc(CN2CC[C@@H]3[C@@H]2CCN3C(=O)Cc2cccs2)n1 | -114
O=C(Nc1cccnc1)[C@H]1C[C@H]2OCC[C@H]2N(CC2CC2)C1 | 4.7
c1cn2c(n1)CN(CC1CC1)CC(CN1CCOCC1)C2 (stereo unspecified) | 1.49
COc1ccc2c(ccn2CCCN)c1 | -3.91
CCCn1nccc1NC(=O)CN1CCCC1Cn1cc(C)cn1 (stereo unspecified) | -8.09
Cc1cnc(C(=O)N2C[C@@H]3CC[C@H]2CN(Cc2cscn2)C3)[nH]1 | 4.16
O=c1c2c[nH]c(N3CCCC3)nc-2cn1C1CCS(=O)(=O)C1 (stereo unspecified) | 1.09
CCC=C(C)C(=O)NCc1ccnc(OC)c1 | -2.51
Cc1ccc(CN2C[C@@H]3C[C@H](C(=O)NCc4cccnc4)[C@H](C2)O3)cc1 | 2.5
Cc1cnc(C(=O)N2C[C@@H]3CC[C@H]2CN(S(=O)(=O)N(C)C)C3)cn1 | -6.77
